Source: ChEMBL document CHEMBL1152989, “Results of a double-blind, randomized trial of ceftobiprole treatment of complicated skin and skin structure infections caused by gram-positive bacteria” (Antimicrob Agents Chemother, 2008)
Converted amounts (≈) assume the structure as drawn.

Legend:
Staphylococcus aureus [1] = assay: Antibacterial activity against methicillin-susceptible Staphylococcus aureus; type: functional
In short: (§1)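 Duplicate baseline isolates from the infection site were tested centrally for susceptibility on customized TREK broth panels by CLSI methods. Identification was by coagulase and API testing. Staphylococci were typed for mecA and PVL genes by multiplex analysis.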

Staphylococcus aureus [2] = assay: Antibacterial activity against methicillin-resistant Staphylococcus aureus infected in human with infections extending to fascia or muscle assessed as cure rate at test-of-cure visit; type: functional, Muscle tissue
Staphylococcus aureus [3] = assay: Antibacterial activity against methicillin-resistant Staphylococcus aureus; type: functional; in short: as §1
Staphylococcus aureus [4] = assay: Antibacterial activity against methicillin-resistant Staphylococcus aureus infected in human with complicated skin and skin structure infection assessed as cure rate at test-of-cure visit in presence of C-reactive protein; type: functional
Homo sapiens [5] = species on record: Homo sapiens; assay: Toxicity in methicillin-resistant Staphylococcus aureus-infected human with complicated skin and skin structure infection assessed as nausea; type: organism-based; settings: in vivo
In short: (§2)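 Safety population: randomized patients given at least one dose of IV study drug (500 mg every 12 h, 1-h infusion, 7–14 days) or vancomycin 1 g every 12 h, double-blind. Adverse events, including deaths, were recorded during treatment and follow-up. Laboratory values were compared between baseline and end of therapy.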

Staphylococcus aureus [6] = assay: Antibacterial activity against methicillin-resistant Staphylococcus aureus infected in human with complicated skin and skin structure infection assessed as cure rate at test-of-cure visit; type: functional
Homo sapiens [7] = species on record: Homo sapiens; assay: Toxicity in methicillin-resistant Staphylococcus aureus-infected human with complicated skin and skin structure infection assessed as diarrhea; type: organism-based; settings: in vivo; in short: as §2
Homo sapiens [8] = species on record: Homo sapiens; assay: Toxicity in methicillin-resistant Staphylococcus aureus-infected human with complicated skin and skin structure infection assessed as pruritus; type: organism-based; settings: in vivo; in short: as §2
Homo sapiens [9] = species on record: Homo sapiens; assay: Toxicity in methicillin-resistant Staphylococcus aureus-infected human with complicated skin and skin structure infection assessed as vomiting; type: organism-based; settings: in vivo; in short: as §2
Homo sapiens [10] = species on record: Homo sapiens; assay: Toxicity in methicillin-resistant Staphylococcus aureus-infected human with complicated skin and skin structure infection assessed as headache; type: organism-based; settings: in vivo; in short: as §2
Staphylococcus aureus [11] = assay: Antibacterial activity against methicillin-susceptible Staphylococcus aureus infected in human with complicated skin and skin structure infection assessed as cure rate at test-of-cure visit; type: functional
Homo sapiens [12] = species on record: Homo sapiens; assay: Toxicity in methicillin-resistant Staphylococcus aureus-infected human with complicated skin and skin structure infection assessed as dysgeusia; type: organism-based; settings: in vivo; in short: as §2
Homo sapiens [13] = species on record: Homo sapiens; assay: Toxicity in methicillin-resistant Staphylococcus aureus-infected human with complicated skin and skin structure infection assessed as rash; type: organism-based; settings: in vivo; in short: as §2
Homo sapiens [14] = species on record: Homo sapiens; assay: Toxicity in methicillin-resistant Staphylococcus aureus-infected human assessed as death; type: organism-based; settings: in vivo; in short: as §2
Homo sapiens [15] = species on record: Homo sapiens; assay: Toxicity in methicillin-resistant Staphylococcus aureus-infected human with complicated skin and skin structure infection assessed as dizziness; type: organism-based; settings: in vivo; in short: as §2
Staphylococcus aureus [16] = assay: Antibacterial activity against methicillin-resistant Staphylococcus aureus PVL positive isolate infected in human with complicated skin and skin structure infection assessed as cure rate at test-of-cure visit; type: functional
Homo sapiens [17] = species on record: Homo sapiens; assay: Toxicity in methicillin-resistant Staphylococcus aureus-infected human with complicated skin and skin structure infection assessed as constipation; type: organism-based; settings: in vivo; in short: as §2
Staphylococcus aureus [18] = assay: Antibacterial activity against methicillin-resistant Staphylococcus aureus clinical isolate; type: functional; in short: as §1

Compound	MIC50 (Staphylococcus aureus [1]) [µg/mL]	MIC90 (Staphylococcus aureus [1]) [µg/mL]	Activity (Staphylococcus aureus [2]) [%]	MIC90 (Staphylococcus aureus [3]) [µg/mL]	Activity (Staphylococcus aureus [4]) [%]	Activity (Homo sapiens [5]) [%]	Activity (Staphylococcus aureus [6]) [%]	Activity (Homo sapiens [7]) [%]	Activity (Homo sapiens [8]) [%]	Activity (Homo sapiens [9]) [%]	Activity (Homo sapiens [10]) [%]	Activity (Staphylococcus aureus [11]) [%]	Activity (Homo sapiens [12]) [%]	Activity (Homo sapiens [13]) [%]	Activity (Homo sapiens [14])	Activity (Homo sapiens [15]) [%]	Activity (Staphylococcus aureus [16]) [%]	Activity (Homo sapiens [17]) [%]	MIC50 (Staphylococcus aureus [18]) [µg/mL]	MIC90 (Staphylococcus aureus [18]) [µg/mL]
Nc1nc(/C(=N/O)C(=O)N[C@@H]2C(=O)N3C(C(=O)O)=C(/C=C4\CCN([C@@H]5CCNC5)C4=O)CS[C@H]23)ns1 [CEFTOBIPROLE]	0.25 (≈ 0.468 µM)	0.5 (≈ 0.935 µM)	90.5	≤ 2	86.9	14	91.8	5	3	7	7	96	8	2	Non-toxic	4	93.1	4	0.5 (≈ 0.935 µM)	2 (≈ 3.74 µM)
CN[C@H](CC(C)C)C(=O)N[C@H]1C(=O)N[C@@H](CC(N)=O)C(=O)N[C@H]2C(=O)N[C@H]3C(=O)N[C@H](C(=O)N[C@H](C(=O)O)c4cc(O)cc(O)c4-c4cc3ccc4O)[C@H](O)c3ccc(c(Cl)c3)Oc3cc2cc(c3O[C@@H]2O[C@H](CO)[C@@H](O)[C@H](O)[C@H]2O[C@H]2C[C@](C)(N)[C@H](O)[C@H](C)O2)Oc2ccc(cc2Cl)[C@H]1O [VANCOMYCIN]	0.5 (≈ 0.345 µM)	1 (≈ 0.69 µM)	85.7		87.5	8	90	4	6	4	6	96.4	1	3		2	84.6	3	0.5 (≈ 0.345 µM)	1 (≈ 0.69 µM)
